Experimental data reported in ChEMBL document CHEMBL3352639, “Synthesis and biological evaluation of thienopyrimidine derivatives as GPR119 agonists” (Bioorg Med Chem Lett, 2014).
pEC50, pIC50: −log10 of the molar value. Active and inactive are the calls of the source. No cut-off for these calls is given here.

Experiments:
[1] = target: T1, Glucose-dependent insulinotropic receptor (Homo sapiens) (UniProt Q8TDV5); assay: Activation of human GPR119 expressed in CHO-K1 cells at 1 uM after 24 hrs by CRE-luciferase assay relative to GSK1292263; type: functional, cell-based
T1 sequence (whole entry): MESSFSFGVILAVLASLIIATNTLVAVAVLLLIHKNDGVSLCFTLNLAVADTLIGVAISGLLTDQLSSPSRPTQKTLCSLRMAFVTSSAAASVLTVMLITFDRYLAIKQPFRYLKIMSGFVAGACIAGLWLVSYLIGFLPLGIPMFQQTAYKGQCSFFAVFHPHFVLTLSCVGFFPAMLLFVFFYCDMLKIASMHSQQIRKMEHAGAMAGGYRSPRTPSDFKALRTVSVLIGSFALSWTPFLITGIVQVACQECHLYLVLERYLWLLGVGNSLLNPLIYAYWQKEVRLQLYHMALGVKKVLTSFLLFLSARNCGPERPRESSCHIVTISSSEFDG

[2] = target: T2, Glucose-dependent insulinotropic receptor (Homo sapiens, UniProt Q8TDV5); assay: Agonist activity at human GPR119 expressed in CHO-K1 cells after 24 hrs by CRE-luciferase assay; type: functional, cell-based
T2 sequence (Q8TDV5 whole entry): T1 sequence (whole entry)

Cytochrome P450 2B6 [3] = target: T3, Cytochrome P450 2B6 (Homo sapiens, UniProt P20813); assay: Inhibition of CYP2B6 (unknown origin); type: ADME
T3 sequence (P20813 whole entry): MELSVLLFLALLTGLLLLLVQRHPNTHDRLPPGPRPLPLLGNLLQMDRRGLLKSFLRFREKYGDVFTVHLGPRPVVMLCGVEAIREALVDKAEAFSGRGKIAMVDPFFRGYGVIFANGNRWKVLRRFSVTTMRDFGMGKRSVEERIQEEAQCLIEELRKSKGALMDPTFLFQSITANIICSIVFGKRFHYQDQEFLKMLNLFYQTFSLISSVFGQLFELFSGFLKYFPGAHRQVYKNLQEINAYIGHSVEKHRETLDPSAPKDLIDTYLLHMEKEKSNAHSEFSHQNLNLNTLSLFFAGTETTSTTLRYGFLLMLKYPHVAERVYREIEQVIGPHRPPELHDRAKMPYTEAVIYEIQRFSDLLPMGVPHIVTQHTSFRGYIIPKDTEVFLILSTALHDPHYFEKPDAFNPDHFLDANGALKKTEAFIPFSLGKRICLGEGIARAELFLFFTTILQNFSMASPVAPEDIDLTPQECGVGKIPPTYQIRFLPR

Cytochrome P450 2C9 [4] = target: T4, Cytochrome P450 2C9 (Homo sapiens, UniProt P11712); assay: Inhibition of CYP2C9 (unknown origin); type: ADME
T4 sequence (P11712 whole entry): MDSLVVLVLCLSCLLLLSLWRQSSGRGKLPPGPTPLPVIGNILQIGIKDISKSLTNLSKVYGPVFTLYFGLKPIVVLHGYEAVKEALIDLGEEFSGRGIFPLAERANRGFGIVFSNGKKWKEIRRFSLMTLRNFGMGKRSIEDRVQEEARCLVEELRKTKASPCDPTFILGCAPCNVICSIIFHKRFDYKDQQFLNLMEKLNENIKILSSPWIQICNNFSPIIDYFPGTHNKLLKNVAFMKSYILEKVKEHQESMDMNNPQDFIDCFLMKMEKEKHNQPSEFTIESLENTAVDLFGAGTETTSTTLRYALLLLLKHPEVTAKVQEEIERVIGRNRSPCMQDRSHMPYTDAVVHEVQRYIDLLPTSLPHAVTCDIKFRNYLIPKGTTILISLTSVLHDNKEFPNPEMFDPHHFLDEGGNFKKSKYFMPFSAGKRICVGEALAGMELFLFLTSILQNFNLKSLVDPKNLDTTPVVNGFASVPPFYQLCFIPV

Cytochrome P450 3A4 [5] = target: T5, Cytochrome P450 3A4 (Homo sapiens, UniProt P08684); assay: Induction of CYP3A4 (unknown origin); type: ADME
T5 sequence (P08684 whole entry): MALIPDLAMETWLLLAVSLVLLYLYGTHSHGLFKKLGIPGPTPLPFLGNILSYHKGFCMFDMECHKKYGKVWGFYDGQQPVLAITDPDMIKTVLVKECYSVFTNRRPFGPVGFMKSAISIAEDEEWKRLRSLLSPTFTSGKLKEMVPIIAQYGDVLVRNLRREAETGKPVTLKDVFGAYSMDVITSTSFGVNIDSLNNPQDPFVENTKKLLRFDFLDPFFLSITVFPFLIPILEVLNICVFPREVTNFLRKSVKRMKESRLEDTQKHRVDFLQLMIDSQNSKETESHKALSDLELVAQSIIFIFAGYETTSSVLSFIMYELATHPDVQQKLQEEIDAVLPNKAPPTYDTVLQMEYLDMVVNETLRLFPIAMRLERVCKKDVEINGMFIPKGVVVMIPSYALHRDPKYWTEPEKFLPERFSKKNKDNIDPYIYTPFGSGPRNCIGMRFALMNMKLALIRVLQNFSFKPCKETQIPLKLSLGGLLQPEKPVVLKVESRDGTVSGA

Cytochrome P450 3A4 [6] = target: T5, Cytochrome P450 3A4; assay: Inhibition of CYP3A4 (unknown origin); type: ADME
[7] = Cytotoxicity against mouse NIH/3T3 cells; type: cell-based; conditions: NIH3T3
Cytochrome P450 2E1 = Cytochrome P450 2E1 (Homo sapiens, UniProt P05181); assay: Induction of CYP2E1 (unknown origin); type: ADME
Chain of Cytochrome P450 2E1 (P05181 whole entry): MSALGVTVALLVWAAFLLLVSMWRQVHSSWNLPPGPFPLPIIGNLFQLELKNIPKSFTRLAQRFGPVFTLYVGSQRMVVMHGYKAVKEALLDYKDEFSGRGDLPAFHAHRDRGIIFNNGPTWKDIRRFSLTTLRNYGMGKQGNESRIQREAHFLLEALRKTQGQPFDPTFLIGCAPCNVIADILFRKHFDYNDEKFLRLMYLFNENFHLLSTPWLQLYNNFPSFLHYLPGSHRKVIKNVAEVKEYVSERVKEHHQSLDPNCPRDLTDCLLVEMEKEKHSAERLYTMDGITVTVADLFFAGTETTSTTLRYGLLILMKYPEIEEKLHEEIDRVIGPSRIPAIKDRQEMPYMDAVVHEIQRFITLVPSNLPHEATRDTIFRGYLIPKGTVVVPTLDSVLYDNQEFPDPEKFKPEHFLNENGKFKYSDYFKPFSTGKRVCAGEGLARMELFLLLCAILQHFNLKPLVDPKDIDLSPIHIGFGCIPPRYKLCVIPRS

Cytochrome P450 2B6 [8] = target: T3, Cytochrome P450 2B6; assay: Induction of CYP2B6 (unknown origin); type: ADME
Cytochrome P450 2C19 = Cytochrome P450 2C19 (Homo sapiens, UniProt P33261); assay: Inhibition of CYP2C19 (unknown origin); type: ADME
Chain of Cytochrome P450 2C19 (P33261 whole entry): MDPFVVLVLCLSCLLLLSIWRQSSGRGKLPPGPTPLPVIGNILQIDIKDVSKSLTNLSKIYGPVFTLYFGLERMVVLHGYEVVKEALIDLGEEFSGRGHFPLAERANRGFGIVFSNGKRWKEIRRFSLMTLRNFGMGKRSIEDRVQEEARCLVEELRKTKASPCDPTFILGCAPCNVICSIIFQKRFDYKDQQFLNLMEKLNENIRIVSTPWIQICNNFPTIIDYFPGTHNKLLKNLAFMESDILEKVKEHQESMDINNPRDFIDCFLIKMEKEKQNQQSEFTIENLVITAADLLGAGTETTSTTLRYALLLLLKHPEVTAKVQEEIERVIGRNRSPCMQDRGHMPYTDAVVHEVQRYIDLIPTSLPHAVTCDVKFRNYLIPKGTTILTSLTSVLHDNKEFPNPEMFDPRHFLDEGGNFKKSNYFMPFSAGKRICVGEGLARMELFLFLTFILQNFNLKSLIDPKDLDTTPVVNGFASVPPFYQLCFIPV

Cytochrome P450 1A2 [9] = target: T6, Cytochrome P450 1A2 (Homo sapiens, UniProt P05177); assay: Inhibition of CYP1A2 (unknown origin); type: ADME
T6 sequence (P05177 whole entry): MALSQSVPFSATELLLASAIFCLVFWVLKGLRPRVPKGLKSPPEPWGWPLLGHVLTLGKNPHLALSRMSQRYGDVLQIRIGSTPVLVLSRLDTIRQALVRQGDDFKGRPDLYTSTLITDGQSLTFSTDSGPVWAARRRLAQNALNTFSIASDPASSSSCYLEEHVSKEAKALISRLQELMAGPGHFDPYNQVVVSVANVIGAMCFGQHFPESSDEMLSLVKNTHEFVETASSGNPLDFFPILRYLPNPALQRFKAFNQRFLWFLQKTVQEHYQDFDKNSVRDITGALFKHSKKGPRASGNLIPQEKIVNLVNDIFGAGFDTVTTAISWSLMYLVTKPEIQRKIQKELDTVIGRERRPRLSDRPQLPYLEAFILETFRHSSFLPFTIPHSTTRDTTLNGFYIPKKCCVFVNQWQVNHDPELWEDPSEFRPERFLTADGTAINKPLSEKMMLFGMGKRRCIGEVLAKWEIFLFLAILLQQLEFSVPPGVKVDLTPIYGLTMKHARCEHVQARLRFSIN

HFL1 = assay: Cytotoxicity against human HFL1 cells; type: cell-based
[10] = Cytotoxicity against chinese hamster CHOK1 cells; type: cell-based; conditions: Cricetulus griseus, CHO-K1
[11] = Metabolic stability in rat liver microsomes assessed as compound remaining at 1 uM after 30 mins by LC/MS/MS analysis; type: ADME; conditions: read-out: Stability
Cytochrome P450 2D6 = Cytochrome P450 2D6 (Homo sapiens, UniProt P10635); assay: Inhibition of CYP2D6 (unknown origin); type: ADME
Chain of Cytochrome P450 2D6 (P10635 whole entry): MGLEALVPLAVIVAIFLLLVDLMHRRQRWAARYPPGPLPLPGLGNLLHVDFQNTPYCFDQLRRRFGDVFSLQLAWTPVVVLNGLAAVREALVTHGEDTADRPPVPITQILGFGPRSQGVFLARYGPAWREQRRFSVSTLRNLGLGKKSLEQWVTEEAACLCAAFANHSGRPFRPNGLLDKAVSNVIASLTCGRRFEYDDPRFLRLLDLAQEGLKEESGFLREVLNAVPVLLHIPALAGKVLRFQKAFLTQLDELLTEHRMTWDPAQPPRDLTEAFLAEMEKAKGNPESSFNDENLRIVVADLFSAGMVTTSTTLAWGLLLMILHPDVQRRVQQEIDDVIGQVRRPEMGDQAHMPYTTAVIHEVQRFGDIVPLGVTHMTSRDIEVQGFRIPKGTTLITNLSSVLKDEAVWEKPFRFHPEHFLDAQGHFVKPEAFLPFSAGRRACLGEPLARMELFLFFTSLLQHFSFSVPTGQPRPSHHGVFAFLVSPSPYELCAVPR

Mus musculus = assay: Antidiabetic activity in C57BL/6 mouse assessed as reduction in plasma glucose AUC at 15 mg/kg by OGTT; type: functional, organism-based; design: dose 15 mg/kg
In short: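 OGTT in normal mice, n = 7 per group. Plasma glucose was followed over the test, and efficacy was taken as the AUC of glucose concentration. Data are given as means ± SEM.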

Cytochrome P450 2C9 [12] = target: T4, Cytochrome P450 2C9; assay: Induction of CYP2C9 (unknown origin); type: ADME
[13] = Metabolic stability in human liver microsomes assessed as compound remaining at 1 uM after 30 mins by LC/MS/MS analysis; type: ADME; conditions: read-out: Stability
hERG (KCNH2) = hERG (KCNH2) (Homo sapiens, UniProt Q12809); assay: Inhibition of human ERG at 10 uM
Chain of hERG (KCNH2) (Q12809 whole entry): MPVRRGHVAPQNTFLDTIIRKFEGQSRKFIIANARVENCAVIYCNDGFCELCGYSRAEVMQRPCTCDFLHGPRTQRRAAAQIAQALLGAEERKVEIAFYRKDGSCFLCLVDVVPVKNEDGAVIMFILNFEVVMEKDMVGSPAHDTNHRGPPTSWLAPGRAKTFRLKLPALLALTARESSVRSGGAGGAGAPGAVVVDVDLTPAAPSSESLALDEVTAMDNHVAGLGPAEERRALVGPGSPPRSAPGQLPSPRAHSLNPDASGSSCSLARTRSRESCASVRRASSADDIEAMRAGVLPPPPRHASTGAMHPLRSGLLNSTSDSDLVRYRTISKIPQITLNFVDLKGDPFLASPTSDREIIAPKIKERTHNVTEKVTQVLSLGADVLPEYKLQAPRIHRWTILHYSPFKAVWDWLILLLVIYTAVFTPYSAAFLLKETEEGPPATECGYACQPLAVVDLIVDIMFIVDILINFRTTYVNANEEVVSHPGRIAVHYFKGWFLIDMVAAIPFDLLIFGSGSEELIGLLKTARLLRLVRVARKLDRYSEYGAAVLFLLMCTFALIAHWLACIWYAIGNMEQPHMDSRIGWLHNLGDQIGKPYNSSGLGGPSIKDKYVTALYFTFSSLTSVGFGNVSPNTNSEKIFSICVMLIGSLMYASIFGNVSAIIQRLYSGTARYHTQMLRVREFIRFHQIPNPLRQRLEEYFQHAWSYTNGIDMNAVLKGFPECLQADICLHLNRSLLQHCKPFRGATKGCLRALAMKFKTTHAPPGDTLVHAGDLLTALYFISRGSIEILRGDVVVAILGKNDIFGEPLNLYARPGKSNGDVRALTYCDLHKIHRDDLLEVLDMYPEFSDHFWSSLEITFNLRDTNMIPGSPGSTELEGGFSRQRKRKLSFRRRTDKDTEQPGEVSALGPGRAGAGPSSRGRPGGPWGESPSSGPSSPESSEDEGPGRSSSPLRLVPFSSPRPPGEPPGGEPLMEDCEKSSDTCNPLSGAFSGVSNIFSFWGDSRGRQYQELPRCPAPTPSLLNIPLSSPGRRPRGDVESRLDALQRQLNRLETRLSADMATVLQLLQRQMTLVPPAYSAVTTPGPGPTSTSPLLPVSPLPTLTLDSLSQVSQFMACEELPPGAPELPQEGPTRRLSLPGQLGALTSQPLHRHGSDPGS
In short: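 hERG liability was assessed in a binding-assay format, reported as percent inhibition with the compound at 10 μM.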

Beta-TC6 = assay: Increase in glucose-stimulated insulin release in mouse BetaTC6 cells after 1 hr by ELISA; type: functional, cell-based
In short: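 GSIS was measured in the TC-6 pancreatic beta-cell line exposed to compound over 10 nM to 100 nM, with insulin secretion read under glucose stimulation.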

Cytochrome P450 1A2 [14] = target: T6, Cytochrome P450 1A2; assay: Induction of CYP1A2 (unknown origin); type: ADME
L929 = assay: Cytotoxicity against mouse L929 cells; type: cell-based
Cytochrome P450 2A6 = target: T7, Cytochrome P450 2A6 (Homo sapiens, UniProt P11509); assay: Inhibition of CYP2A6 (unknown origin); type: ADME
T7 sequence (P11509 whole entry): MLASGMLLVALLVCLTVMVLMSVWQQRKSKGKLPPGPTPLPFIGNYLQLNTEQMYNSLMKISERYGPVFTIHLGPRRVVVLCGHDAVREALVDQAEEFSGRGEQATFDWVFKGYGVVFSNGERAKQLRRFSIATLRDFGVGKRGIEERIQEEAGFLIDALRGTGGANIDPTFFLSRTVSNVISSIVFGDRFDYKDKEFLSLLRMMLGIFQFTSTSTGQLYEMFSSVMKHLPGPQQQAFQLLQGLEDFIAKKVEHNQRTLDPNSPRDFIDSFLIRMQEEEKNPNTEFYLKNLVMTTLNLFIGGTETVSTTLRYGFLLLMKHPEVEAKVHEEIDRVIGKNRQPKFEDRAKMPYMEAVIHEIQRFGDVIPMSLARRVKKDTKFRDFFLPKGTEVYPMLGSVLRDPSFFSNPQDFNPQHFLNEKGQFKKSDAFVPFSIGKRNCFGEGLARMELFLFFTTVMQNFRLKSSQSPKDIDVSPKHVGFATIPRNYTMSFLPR

## CC(C)S(=O)(=O)N1CCC(N(C)c2ncnc3cc(-c4ccc(S(C)(=O)=O)cc4)sc23)CC1
[1]
  Activity: 70%
[2]
  pEC50: 5.92

## CC(C)(C)OC(=O)N1CCC(Oc2ncnc3cc(-c4ccc(S(C)(=O)=O)cc4)sc23)CC1
[1]
  Activity: 64%
[2]
  pEC50: 7.00

## CCc1cnc(N2CCC(Oc3ncnc4cc(-c5ccc(S(C)(=O)=O)cc5)sc34)CC2)nc1
[1]
  Activity: 75%
[2]
  pEC50: 6.62

## CN(c1ncnc2cc(-c3ccc(S(C)(=O)=O)cc3F)sc12)C1CCN(C(=O)OC(C)(C)C)CC1
Cytochrome P450 2B6 [3]
  inhibition (INH): Not Active
Cytochrome P450 2C9 [4]
  pIC50: 4.11
Cytochrome P450 3A4 [5]
  Activity: Not Active
Cytochrome P450 3A4 [6]
  inhibition (INH): Not Active
[7]
  pIC50: 4.30
Cytochrome P450 2E1
  Activity: Not Active
Cytochrome P450 2B6 [8]
  Activity: Not Active
Cytochrome P450 2C19
  inhibition (INH): Not Active
Cytochrome P450 1A2 [9]
  inhibition (INH): Not Active
HFL1
  pIC50: < 4.00
[10]
  pIC50: 4.27
[11]
  remaining at 0.5 h, 1 µM: > 95%
Cytochrome P450 2D6
  inhibition (INH): Not Active
Mus musculus
  Activity: Active
[1]
  Activity: 94%
Cytochrome P450 2C9 [12]
  Activity: Not Active
[2]
  pEC50: 8.52
[13]
  remaining at 0.5 h, 1 µM: > 95%
hERG (KCNH2)
  inhibition at 10 µM: 13%
Beta-TC6
  Activity: Dose-dependent effect
Cytochrome P450 1A2 [14]
  Activity: Not Active
L929
  pIC50: 4.18
Cytochrome P450 2A6
  inhibition (INH): Not Active

## CN(c1ncnc2cc(-c3ccc(S(C)(=O)=O)cc3F)sc12)C1CCN(C(=O)OC2(C)CC2)CC1
[1]
  Activity: 105%
[2]
  pEC50: 7.59

## CCc1cnc(N2CCC(Nc3ncnc4cc(-c5ccc(S(C)(=O)=O)cc5)sc34)CC2)nc1
[1]
  Activity: 49%

## CC(C)NC(=O)N1CCC(N(C)c2ncnc3cc(-c4ccc(S(C)(=O)=O)cc4)sc23)CC1
[1]
  Activity: 49%

## CCN(c1ncnc2cc(-c3ccc(S(C)(=O)=O)cc3F)sc12)C1CCN(C(=O)OC(C)(C)C)CC1
[1]
  Activity: 45%

## CN(c1ncnc2cc(-c3ccc(S(C)(=O)=O)cc3F)sc12)C1CCN(C(=O)C2CC2)CC1
[1]
  Activity: 65%

## CN(c1ncnc2cc(-c3ccc(S(C)(=O)=O)cc3)sc12)C1CCN(C(=O)C2CC2)CC1
[1]
  Activity: 72%
[2]
  pEC50: 6.76

## CC(C)OC(=O)N1CCC(N(C)c2ncnc3cc(-c4ccc(S(C)(=O)=O)cc4)sc23)CC1
[1]
  Activity: 67%
[2]
  pEC50: 7.09
